Screening data as filed in PubChem BioAssay.
SKN-1 inh – blocks SKN-1 activity in C. elegans; 360,000 compounds, 0.49% hits; inhibition, % at 21.8 µM; C. elegans VP596 Pgst-4::GFP/RFP ratio, acrylamide-induced, 24 h;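 active = interference check ratio from 0.5 to 1.5 plus GFP to RFP signal ratio inhibition reaching or exceeding a fixed threshold, cut at about 30% in these data, passing the limit was not always enough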
PG9 Ab binder – small molecules binding HIV-1 gp120 antibody PG9; TR-FRET gp120-PG9 antibody binding; inhibition, % at 6.7 µM; 360,000 compounds, 0.43% hits; in the data active = inhibition above about 8.5%
NR2E3 ag-1 – NR2E3 (human) agonism. AID 2300. Q9Y5X4. 320,000 compounds, 0.12% hits. GST-NR2E3/biotin-RetCOR TR-FRET, 1536-well. inhibition of corepressor binding, % at 4.78 µM;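 active = percent inhibition above the cutoff of mean plus 3 SD of all tested compounds, set per screening campaign, cut at about 20% in these data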
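Material: NR2E3–RetCOR corepressor complex | Quantity: 1.35 nM GST-tagged NR2E3 final | Schedule: 5 h at 4 °C | Replication: Singlicate compound wells | Reagent: RetCOR corepressor, biotinylated, 7 nM | Controls: Biotin wells as high control, 0.6% DMSO wells as low control | Signal: TR-FRET, Eu(K)-anti-GST donor, streptavidin-D2 acceptor, ex 340, em 617/671 nm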
NR2E3 ag-2 – agonists of human NR2E3 nuclear receptor; CHO-S Gal4-NCOR/VP16-NR2E3 two-hybrid, luciferase; inhibition of corepressor binding, % at 3.98 µM; Q9Y5X4; 360,000 compounds, 0.35% hits;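 active = inhibition above the mean of all tested compounds plus 3 SD, cut at about 70% in these data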;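 note: higher means lower luciferase signal from less NR2E3 corepressor binding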
NR1D1 modulator – Rev-erb alpha (human) modulation; 370,000 compounds, 0.79% hits; AID 1259318; P20393; activity, % at 10 µM; Rev-erbα–FITC-DNA binding, fluorescence polarization, 90 min;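 active = activity above about 14%, limit read from the data; passing the limit was not always enough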
Target sequence (P20393 whole entry, looked up): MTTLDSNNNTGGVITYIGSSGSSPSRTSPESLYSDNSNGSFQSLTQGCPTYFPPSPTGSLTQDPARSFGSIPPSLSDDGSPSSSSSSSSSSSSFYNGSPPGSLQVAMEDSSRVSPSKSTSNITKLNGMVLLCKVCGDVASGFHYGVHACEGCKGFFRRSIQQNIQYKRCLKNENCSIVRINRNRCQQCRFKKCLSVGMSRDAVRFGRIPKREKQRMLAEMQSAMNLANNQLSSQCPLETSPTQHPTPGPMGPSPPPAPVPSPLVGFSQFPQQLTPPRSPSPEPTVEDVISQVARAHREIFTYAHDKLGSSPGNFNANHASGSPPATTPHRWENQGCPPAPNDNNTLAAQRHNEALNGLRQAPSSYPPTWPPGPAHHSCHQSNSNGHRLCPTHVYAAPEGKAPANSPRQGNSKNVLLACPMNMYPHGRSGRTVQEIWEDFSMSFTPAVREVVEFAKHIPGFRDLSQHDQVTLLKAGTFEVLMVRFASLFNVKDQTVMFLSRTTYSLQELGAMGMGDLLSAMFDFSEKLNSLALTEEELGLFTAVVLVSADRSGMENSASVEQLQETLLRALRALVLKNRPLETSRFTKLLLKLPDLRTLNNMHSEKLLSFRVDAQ
MT1-MMP act inh – inhibitors of human MT1-MMP activation | 360,000 compounds, 0.061% hits | P50281 | GFP/RFP ratio change, % at 20 µM | HT1080 RFP-PRO-GFP cells, GFP/RFP ratio fluorescence, overnight; percent of plate control window, DMSO zero;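 active = GFP/RFP ratio change of at least 30% with cell ATP level not reduced by more than half and red fluorescence within 50% of control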
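Assay system – RFP-PRO-GFP reporter HT1080 cells · Compound dosing – single dose of 20 µM compound, 1% DMSO final · Incubation – overnight compound exposure at 37 °C · Measure – GFP/RFP fluorescence ratio · Benchmarks – DMSO wells and RFP-L50D-GFP cells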
Numbers stand for hits; 0 = inactive; - = no result given. An excerpt weighted towards active compounds, which were near 1.9% of everything screened.

SMILES	SKN-1 inh	PG9 Ab binder	NR2E3 ag-1	NR2E3 ag-2	NR1D1 modulator	MT1-MMP act inh
FC(F)(F)Oc1cccc(Cn2ccc3ccc(-c4ccc5ccn(Cc6cccc(OC(F)(F)F)c6)c5c4)cc32)c1	-	-	-	-	0	-
COc1ccccc1N1CCN(CCC(=O)Nc2ccc3c(c2)OCO3)CC1	48	0	0	0	0	0
c1ccc(Cn2nnc3c(NCc4ccc5c(c4)OCO5)ncnc32)cc1	0	0	0	0	0	0
Fc1ccccc1-c1nc(-c2ccc(Cl)cc2)no1	36	0	0	0	0	0
COC(=O)[C@@]12C[C@@H](CC(=O)N3CCN(C(=O)c4ccco4)CC3)C(=O)N(Cc3ccc4c(c3)OCO4)C1=CCC(C)(C)C2	0	0	-	-	0	0
O=S(=O)(NC1CCCC1)c1cccc(-c2nnc(-c3ccccc3)o2)c1	0	-	0	0	-	0
C[C@@H]1[C@@H](Sc2ccccc2)CC(=O)O[C@@H]1c1ccc(-c2ccccc2)cc1	0	0	0	0	0	0
Fc1cc(Cl)cc2ccc(-c3ccccc3)nc12	36	0	-	0	0	0
Cc1ccc[n+](CC(=O)Nc2cc(C(F)(F)F)ccc2Cl)c1	0	0	0	0	0	0
COc1ccccc1-c1noc(-c2cccnc2)n1	0	0	0	0	0	0
O=C(O)CCNS(=O)(=O)c1ccc2ccccc2c1	0	0	0	0	0	0
CCOC(=O)C1=C(O)c2ccccc2C(=O)/C1=C\c1ccc(C)cc1	48	-	0	0	-	0
Fc1ccc(-n2nnc(-c3cccnc3)n2)cc1	56	0	0	0	0	0
COC(=O)c1ccc(COn2c(=O)c(C)[n+]([O-])c3ccccc32)cc1	44	0	0	0	0	0
CCOc1ccc(-n2nc3c(=O)[nH]nc(C)c3c2C)cc1	0	0	0	0	0	0
CC(=O)O[C@H]1[C@@H](O)[C@H](O)[C@H](Oc2c(O)c(C)c3c4c2[C@@H](C)CC[C@@H]4[C@@H](C)C[C@@H]3C=C(C)C)O[C@H]1C	40	0	-	0	0	0
Clc1ccc(-n2nnc(-c3cccnc3)n2)cc1Cl	59	0	0	0	0	0
Cc1cc(C)n(-c2nc(NC(C)(C)C)nc(NC(C)(C)C)n2)n1	0	0	0	105	0	0
COC(=O)c1cc2c(c3c4cc(F)ccc4n(S(=O)(=O)c4ccc(C)cc4)c13)C(=O)N(C)C2	-	0	-	-	0	-
CC(=O)c1sc(NC(=O)c2ccco2)nc1-c1ccccc1	0	-	0	0	-	0
O=S(=O)(c1ccc2c(c1)OCCO2)N1CCN(c2ncnc3sccc23)CC1	0	0	0	87	0	0
Nc1ncn([C@@H]2O[C@H](CO)[C@H](O)C2O)c(=O)n1 (stereo not given in full)	-	-	-	-	0	-
C[C@H]1CCCCO[C@H](CN(C)Cc2ccccc2)[C@@H](C)CN([C@@H](C)CO)C(=O)c2cc(NC(=O)CCC(F)(F)F)ccc2O1	0	0	-	0	0	0
CC1CN(C)C(C)CC1OC(=O)C(c1ccccc1)c1ccccc1 (stereo not given)	0	0	0	0	0	0
C#CCN1C(=O)S/C(=C/C=C/c2ccc(N(C)C)cc2)C1=O	47	0	0	0	0	0
SMILES	SKN-1 inh	PG9 Ab binder	NR2E3 ag-1	NR2E3 ag-2	NR1D1 modulator	MT1-MMP act inh
CNC(=S)Nc1ccc(OC)c(OC)c1	0	0	0	0	0	0
Cc1c(CN2CCCC(C(=O)Nc3cccc(-n4cccn4)c3)C2)cnn1C (stereo not given)	36	0	0	0	0	0
O=C(c1nc[nH]c1C(=O)N1CCc2ccccc2C1)N1CCc2ccccc2C1	38	0	0	0	0	0
Fc1ccc(-c2cc(-c3nnc4sc(-c5ccco5)nn34)[nH]n2)cc1	-	-	-	-	0	-
CN(Cc1ccccc1)C(=O)OCc1cn(Cc2ccc(F)cc2)nn1	-	-	-	-	0	-
Clc1ccc(C=Cc2ccccn2)cc1	72	0	-	0	0	0
Nc1ccc(N=Nc2ccccc2)c2ccccc12	0	0	0	0	0	0
COc1cccc(-c2nc(-c3ccc(NC(=O)Cc4ccccc4OC)cc3)no2)c1	0	-	-	0	-	0
CO/N=C(\C(=O)N[C@@H]1C(=O)N2C(C(=O)OCOC(=O)C(C)(C)C)=C(C)CS[C@H]12)c1csc(N)n1	-	-	-	-	0	-
CCCOC(=O)c1ccc(NC(=O)/C=C/c2cccs2)cc1	47	0	0	0	0	0
COC(=O)C1=C(C)N(Cc2cccc(C(F)(F)F)c2)C(=NCc2cc(OC)c(OC)c(OC)c2)NC1c1cccc(Cl)c1 (stereo not given)	-	0	-	-	0	-
CCN(C(=O)CN1C(=O)S/C(=C\c2cccc(Cl)c2)C1=O)C1CCS(=O)(=O)C1 (stereo not given)	37	0	0	0	0	0
COCCCNC(=O)c1ccc2c3c(onc13)-c1ccccc1C2=O	62	-	0	0	-	0
N#Cc1ccc(Cn2ccc3ccc(-c4ccc5ccn(C(=O)C6CC6)c5c4)cc32)cc1	-	-	-	-	0	-
O=C(CSc1nnc(-c2cccs2)o1)OC1CCCCC1	0	0	0	0	0	0
CCOC(=O)[C@]12CCCC3=C1N(CCC3)C(=O)[C@@H](CC(=O)NCCCOC)C2	-	-	-	-	0	-
Cc1ccc(-c2nnc(NCc3nc4ccccc4[nH]3)c3ccccc23)cc1S(=O)(=O)N1CCOCC1	0	-	0	0	-	-
O=C(CN1CCCC1)Nc1sc2c(c1C(=O)Nc1ccc(Br)cc1)CCC2	38	0	0	0	0	0
O=C(Nc1ccc(F)cc1)OCc1cn(Cc2ccccc2F)nn1	-	-	-	-	0	-
COCCn1c(=NC(=O)c2cc(Cl)sc2Cl)sc2cc(S(N)(=O)=O)ccc21	0	0	0	0	0	0
c1ccc(N=Nc2ccc3cccccc2-3)cc1	45	0	0	0	0	0
COC(=O)c1cc(Br)c(=O)n(Cc2ccncc2)c1	0	0	0	0	0	0
O=[N+]([O-])c1ccc(Nc2ccc(Cl)cc2)nc1	39	0	0	0	0	0
O=C(N[C@@H](Cc1cccnc1)C(=O)N1CCC[C@H]1C(=O)NCc1ccccc1)c1ccc(Cl)c(Cl)c1	-	0	-	-	0	-
O=C1c2ccccc2C(=O)N1CCc1nc(-c2ccc(Cl)cc2)no1	48	0	0	0	0	0
SMILES	SKN-1 inh	PG9 Ab binder	NR2E3 ag-1	NR2E3 ag-2	NR1D1 modulator	MT1-MMP act inh
Cc1cc(C)c(C(=O)/C=C/c2ccc(C(C)C)cc2)c(=O)[nH]1	0	0	0	82	0	0
O=C(/C=C/c1ccco1)N1CCc2ccccc21	58	0	0	0	0	0
O=[N+]([O-])c1ccc(NCc2ccc(Cl)cc2)nc1	43	0	0	0	0	0
O=C(Nc1ccccc1Oc1ccccc1)[C@@H]1O[C@H](CO)[C@H](O)[C@H](O)[C@H]1O	0	0	-	0	0	0
O=C(O)CCNc1cc2ccccc2cc1C(=O)O	36	0	0	0	0	0
O=C(NS(=O)(=O)c1cccc(F)c1)[C@H]1O[C@@H](n2ccc(=O)[nH]c2=O)[C@H](O)[C@@H]1O	-	0	-	-	0	-
COC(=O)[C@]12CCCCC=C1N(Cc1ccc(OC)cc1)C(=O)[C@@H]2CC(=O)NCCc1ccccc1OC	-	-	-	-	0	-
